# A selection: hits, their analogues and other compounds. The true share with any hit is near 2.9%.
# Tn6 DDE FP = inhibitors of Tn6 peptide binding to human fibrin DD(E); inhibition, % at 8.3 µM; hit rate 0.21% among 370,000; P02675; Fibrin DD(E) TRITC-Tn6 fluorescence polarization displacement;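 active = inhibition above a per-campaign cutoff: mean of compounds within control limits plus 3 SD, cut at about 15% in these data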
# Target sequence (P02675 whole entry, looked up): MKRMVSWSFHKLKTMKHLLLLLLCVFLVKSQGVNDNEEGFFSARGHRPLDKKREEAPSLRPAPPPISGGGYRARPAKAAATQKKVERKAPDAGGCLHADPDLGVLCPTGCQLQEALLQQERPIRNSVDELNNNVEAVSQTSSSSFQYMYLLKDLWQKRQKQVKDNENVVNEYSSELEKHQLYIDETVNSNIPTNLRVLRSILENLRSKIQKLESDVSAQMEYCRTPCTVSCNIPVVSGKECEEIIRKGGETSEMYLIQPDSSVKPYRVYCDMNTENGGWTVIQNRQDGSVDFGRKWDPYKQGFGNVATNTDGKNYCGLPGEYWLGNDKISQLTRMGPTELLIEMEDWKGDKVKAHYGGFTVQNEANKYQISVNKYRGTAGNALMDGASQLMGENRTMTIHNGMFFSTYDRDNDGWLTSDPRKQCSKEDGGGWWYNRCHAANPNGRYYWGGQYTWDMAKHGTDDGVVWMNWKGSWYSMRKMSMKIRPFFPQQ
# KLK7 zymogen act = proKLK7 (human) activation, primary screen | purified proKLK7, EDANS-DABCYL substrate fluorescence; 100% is mature enzyme control, 0% vehicle | activation, % at 7 µM | hit rate 0.9% among 370,000;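 active = activation above the mean of all tested compounds plus 3 SD, computed per campaign excluding outliers beyond control limits, cut at about 13% in these data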
# Tn7 DDE FP = inhibitors of Tn7 peptide binding to human fibrin DD(E) | hit rate 0.13% among 370,000 | FP displacement of FITC-Tn7 peptide from fibrin DD(E); 0% = median of compound wells per plate | P02675 | inhibition, % at 8.3 µM | AID 720508;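 active = inhibition above the mean of compounds falling within the control limits plus 3 SD of them, cut at about 14% in these data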
#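 Assay system: human fibrin DD(E) protein / Input: 2 µM fibrin DD(E) / Benchmarks: high control of 10 µM Aha-Tn7 peptide / Measured by: fluorescence polarization of the labelled Tn7 tracer / Medium: Tris buffer with calcium and detergent, pH 7.8 / Timing: 10 min compound pre-incubation, 3 h probe incubation at room temperature / Repeats: one replicate per compound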
# CRFBP-R2 agonist = CRF-BP/CRF-R2 complex agonism | HEK293 CRF-R2/CRF-BP, calcium dye fluorescence (FLIPR); percent of saturating CRF peptide response | activation, % at 13.2 µM | hit rate 0.46% among 350,000;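 active = activation of at least 50%, plus an integration ratio under a set limit after plate pattern correction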
# NRP1-CendR mod = NRP-1/CendR interaction modulation; AID 602438; inhibition, % at 25 µM; FAM-RPARPAR peptide binding to NRP-1, fluorescence polarization; hit rate 0.85% among 360,000;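 active = inhibition or corrected inhibition above about 18%, plus a signal ratio from 0.5 to 1.5, limit read from the data, passing the limit was not always enough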
# CRFR2-BP antag = antagonists of CRF-binding protein/CRF-R2 receptor complex; HEK293 CRF-R2/CRF-BP, CRF-induced calcium fluorescence; inhibition, % at 11.8 µM; hit rate 0.59% among 350,000;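 active = inhibition of the ligand-induced calcium signal above about 50% at the single tested concentration, limit read from the data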
# KLK7 act conf = proKLK7 activation, confirmation; shares compounds with KLK7 zymogen act; purified proKLK7, EDANS-DABCYL substrate fluorescence; scaled: vehicle 0, mature enzyme 100; activation, % at 7 µM; hit rate 68% among 3,200; AID 686949;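 active = activation, as change over the incubation, above the mean of all tested compounds plus 3 SD, cut at about 13% in these data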
# EDANS interfere = fluorescence interference counter-screen for KLK7 activators; shares compounds with KLK7 zymogen act; hit rate 80% among 3,200; EDANS-DABCYL substrate fluorescence interference, no enzyme, 4 h; solvent 0%, active enzyme control 100%; activation, % at 7 µM; AID 686952;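 active = activation above the all-compound mean plus 3 SD, ignoring values outside control-based bounds, cut at about 4.8% in these data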;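 note: value is the 4 h activation minus the activation read at time zero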
# A number is an active result; n = inactive; x = no result given; ! = not active in a repeat.
SMILES,Tn6 DDE FP,KLK7 zymogen act,Tn7 DDE FP,CRFBP-R2 agonist,NRP1-CendR mod,CRFR2-BP antag,KLK7 act conf,EDANS interfere
CCOC(=O)c1[nH]c2ccc(OC)cc2c1NC(=S)N1CCN(C(=O)OCC)CC1,n,n,n,n,n,n,x,x
Nc1cc(C(=O)O)c(Oc2ccc(Cl)cc2Cl)cc1C(=O)O,n,26,n,n,n,n,57,51
O=C(CSc1nnc(-c2ccc(Cl)cc2)n1-c1ccccc1)Nc1ccc2c(c1)OCCO2,n,n,n,x,x,x,x,x
COc1cc(/C=N/NC(=O)c2nnn(-c3nonc3N)c2-c2cccs2)ccc1O,n,n,n,n,n,n,x,x
c1ccc(-c2nc(N3CCCCC3)nc3ccccc23)cc1,n,22,n,n,n,n,n,n
CN(C)/C=N/c1nc2nccc(-c3cccs3)n2n1,n,85,n,n,n,n,67,79
COc1ccc(C2=NC(C)(C)Cc3cc(OC)c(OC)cc32)cc1,n,22.5,n,n,n,n,n,7.1
Cc1cccn2c(=O)c3cc(C(=O)NCC4CCCO4)c(=N)n(CCN4CCOCC4)c3nc12 (stereo not drawn),n,14,n,n,n,n,n,9.4
CC(C)CCNC(=O)c1cc2c(=O)n3ccccc3nc2s1,n,63,n,n,n,n,33,41
CC(C)(C)OC(=O)N1CCCN(C(=O)Nc2ccccc2)CC1,n,n,n,n,n,n,x,x
N#Cc1cc2c(=O)n3ccccc3nc2n(-c2ccccc2Cl)c1=O,n,30.8,n,n,n,n,32.1,35.5
CC1(C)CC(=O)C=C(c2ccccc2-c2ccc3c(c2)OCO3)C1=O,n,n,n,x,x,x,x,x
CCCCCCCCCCCCN1[C@@H](CC(C)=O)c2cc(F)ccc2S1(=O)=O,n,n,n,n,n,n,x,x
C#CCNC(=O)C[C@H]1C[C@@]2(C(=O)OC)C(=C[C@H](C(C)C)O[C@@H]2C2CC2)N(CCC2=CCCCC2)C1=O,n,n,n,x,x,x,x,x
CCc1nnc(NS(=O)(=O)c2ccc(N=Cc3c(C)[nH]n(-c4ccc(Cl)cc4)c3=O)cc2)s1,n,n,n,n,n,n,x,x
Oc1ccc2ccccc2c1C=NCc1ccccc1,n,n,n,n,n,n,x,x
CCOC(=O)C1=C(CSc2nc(C)cc(C)c2C#N)OC(N)=C(C#N)C1c1ccccc1 (stereo not drawn),n,26,n,n,n,n,33,30
CCOC(=O)C1=C(C(=O)OCC)C2N(Cc3ccc(C#N)cc3)c3ccccc3[C@@]23C[C@@H](C(=O)OC)N(S(=O)(=O)c2c(C)noc2C)C3=N1 (stereo partly drawn),n,n,n,x,x,x,x,x
Cn1c(=O)c2cc(NC(=O)NCCc3ccccc3)ccc2n1Cc1ccc(F)cc1,n,16,n,x,n,x,n,n
CN(C)c1ccc(-c2nc3cc(N)ccc3o2)cc1,n,23,n,n,n,n,n,24
Cc1ccccc1C(=O)n1ccc2ccc(-c3ccc4ccn(Cc5ccc(C#N)cc5)c4c3)cc21,n,n,n,x,x,x,x,x
CCOc1cc(C2C3=C(CCCC3=O)N(CCC(=O)O)C3=C2C(=O)CCC3)ccc1OS(=O)(=O)c1ccc(C)cc1,n,20,n,n,n,n,30,32
Cc1cccn2c(=O)c3cc(C(=O)N(C)C)n(C)c3nc12,n,25.5,n,n,n,n,27.4,28.7
CCOC(=O)c1cc(C(=O)OCC)c2ccccn2c1=O,n,55.4,n,n,n,n,57.2,67.6
COC(=O)C[C@H]1CC[C@@H]2[C@@H](COc3ccc(NC(=O)Nc4ccccc4OC)cc3C(=O)N2C)O1,n,n,n,x,x,x,x,x
SMILES,Tn6 DDE FP,KLK7 zymogen act,Tn7 DDE FP,CRFBP-R2 agonist,NRP1-CendR mod,CRFR2-BP antag,KLK7 act conf,EDANS interfere
C=CCc1c(C)nc(-c2ccccc2)nc1N/N=C/c1ccccc1,n,14,n,n,n,n,n,n
COc1ccc(NC(=O)c2sc3nc(-c4cccnc4)ccc3c2N)cc1OC,n,56.0,n,n,n,n,14.8,15.7
COc1ccc(CN2CCC(CNC(=O)NC(C)C)CC2)cc1,n,n,n,x,x,x,x,x
CC1CCN(CCCNC(=O)c2coc3nc4ccccc4nc23)CC1,n,49,n,n,n,n,64,69
CNC(=S)NNC(=O)c1cccn(Cc2ccc(Cl)c(Cl)c2)c1=O,n,21,n,n,n,n,31,34
CCN1CCN(Cc2c(O)ccc3c2O/C(=C\c2ccccc2)C3=O)CC1,n,42,n,n,n,n,25,39
